Rce1 inh = blocks yeast Ras-converting enzyme | 290,000 tested, 0.27% active | yeast membranes, quenched prenylated peptide cleavage fluorescence | AID 2563 | calls only;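 active means fall in fluorescence gain of 50% or more versus controls, with final raw signal at or below 3038400; inconclusive means same 50% fall but final raw signal above 3038400; inactive means fall in fluorescence gain under 50%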;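 further: plate controls were neutral control wells for no effect and wells lacking membranes for full effect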
Target sequence (Q03530 whole entry, looked up): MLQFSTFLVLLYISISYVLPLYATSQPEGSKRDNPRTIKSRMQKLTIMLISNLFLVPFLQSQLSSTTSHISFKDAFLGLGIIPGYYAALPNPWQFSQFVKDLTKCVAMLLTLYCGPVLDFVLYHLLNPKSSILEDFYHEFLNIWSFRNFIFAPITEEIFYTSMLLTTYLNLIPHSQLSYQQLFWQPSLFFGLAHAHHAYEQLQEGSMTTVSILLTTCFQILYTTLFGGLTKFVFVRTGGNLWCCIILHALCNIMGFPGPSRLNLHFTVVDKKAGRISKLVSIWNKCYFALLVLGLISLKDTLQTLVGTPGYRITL
Platelet DG rel = platelet dense granule release activity | human platelet-rich plasma, SFLLRN dense granule ATP release, luminescence | inhibition, %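 (compounds screened at 7.5 µM in platelet-rich plasma)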 | 300,000 tested, 0.22% active | AID 1663;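 active means mean replicate score, as percent of positive control, at or above 50; inconclusive means mean below 50 but at least one replicate at or above 50; inactive means mean and every replicate below 50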
Runt-SMMHC FRET = Runt domain-CBFb-SMMHC interaction inhibition; Cerulean-Runt/Venus-CBFb-SMMHC FRET ratio 530/480, 1 h; inhibition, % at 20 µM; 220,000 tested, 0.74% active;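 active means mean inhibition across duplicate retests at 20 µM reaching about 50%, limit read from the data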;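 further: 0% = DMSO wells and 100% = wells with excess untagged CBFb-SMMHC; inhibitors lower the FRET ratio by blocking Runt binding to CBFb-SMMHC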
Runt-CBFb FRET = Runt domain-CBFb interaction inhibition; Q01196+Q13951; Cerulean-Runt/Venus-CBFb FRET ratio 530/480, 1 h; inhibition, % at 20 µM; 220,000 tested, 0.46% active;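 active means inhibition over about 50% at 20 µM in the single-dose screen, limit read from the data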;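 further: 0% = DMSO wells and 100% = excess unlabeled CBFb competitor control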
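test system = Cerulean-Runt domain fusion protein, energy donor | probe or stimulus = Venus-CBFb binding partner, 100 nM | incubation = two 1 h room-temperature incubations shielded from light | detection = fluorescence energy transfer, 422 nm excitation, 530/480 nm emission | measure = loss of energy transfer signal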
RanGTP-Impb inh = disruptors of Ran-importin-beta complex formation – biochemical, FRET, CFP-Ran, YFP-importin-beta, homogeneous, primary screen | 300,000 tested, 1.1% active | cell-free CFP-Ran/YFP-importin-beta FRET ratio | inhibition, % (test concentration not listed);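 active means more than half of the replicate wells show a fall in the fluorescence ratio signal beyond about 16%, limit read from the data, passing the limit was not always enough; inconclusive means exactly half of the replicate wells pass the set limit; inactive means fewer than half of replicates pass the limit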;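 further: 0% = DMSO wells and 100% = Ran loaded with GDP instead of GTP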
* marks the source's active call; other numbers are inactive results; i = inactive; ? = inconclusive; · = no result given; + = active, no number. Compounds with a hit are over-represented: about 1.8% of the library has one in this group of screens.

SMILES	Rce1 inh	Platelet DG rel	Runt-SMMHC FRET	Runt-CBFb FRET	RanGTP-Impb inh
Cc1cccc(-c2noc(-c3ccc4c(c3)OCO4)n2)c1	i	20	0	-1	5
COC(=O)c1c(C(=O)OC)c(-c2ccccc2)n2c1CS(=O)(=O)C2	i	0	-1	1	22*
COC(=O)C1=CN(Cc2ccccc2)C=C(C(=O)OC)C1c1ccc(OC)c(OC)c1	·	1	·	·	3
N#C/C(=C\c1ccccc1Cl)C(=O)Nc1ccccn1	i	-1	·	·	44*
O=c1c(/C=C(\O)c2ccc(F)cc2)nc2ccccc2n1-c1ccccc1	i	4	8	0	77*
Cc1cc(C)c(OCC(=O)OCC(=O)NC2CCC(C)CC2)c(C)c1 (stereo not given)	i	-3	·	·	1
COc1ccc(-c2c(N)n[nH]c2C)cc1OC	i	-5	-2	0	5
CCOC(=O)c1cc(-c2csc(N/N=C/c3ccccc3Cl)n2)on1	i	·	16	7	42*
Cc1ccc2c(n1)sc1c(-c3ccccc3)c(C#N)c(N)nc12	i	-3	100*	18	56*
COCCn1cnc2c1c(=O)[nH]c(=O)n2Cc1ccccc1	i	-5	·	·	1
CCCCN1C(=O)/C(=C2/Sc3ccc(OC)cc3N2CC)SC1=S	i	-2	·	·	23*
CCN1C(=O)c2cccc3c(S(=O)(=O)NCC4CCCO4)ccc1c23 (stereo not given)	i	-4	81	-22	18*
CC(CCc1ccccc1)NS(=O)(=O)c1ccccc1F (stereo not given)	i	-3	·	·	-3
C=CCOC(=O)C1=C(C)OC(N)=C(C#N)C1c1ccc2c(c1)OCO2 (stereo not given)	i	-6	5	0	25*
CCCCc1ccc(NS(=O)(=O)c2cccs2)cc1	i	9	-1	-1	3
c1ccc(CSc2nnc(Cc3ccccn3)o2)cc1	i	-3	1	-1	22*
COc1ccc(C[C@H]2c3cc(O)c(OC)cc3CC[N+]2(C)[O-])cc1O (stereo not given in full)	+	-1	1	4	0
COC(=O)c1cccc(NC(=O)c2cnn(C)c2)c1	i	5	·	·	2
O=C(NCCN1CCOCC1)c1ccc2ccccc2n1	i	1	-1	4	-2
CSC(=Nc1cccc(C)c1)NC#N	i	-15	0	1	3
C1CCC(Nc2nc3nonc3nc2N2CCSCC2)C1	i	3	0	0	1
CCC(=O)NCCNc1nc2cc(C)cc(C)c2cc1C#N	i	18	23	3	-11
O=S(=O)(c1ccccc1)c1nc(NCc2cccnc2)sc1Cl	i	-3	-5	-2	1
CCn1c(C)nc2cc(-c3nc4n(n3)Cc3ccccc3-4)ccc21	i	97*	-3	0	2
CCOC(=O)N1CCC(NC(=O)c2ccc3c(c2)N(Cc2ccc(C)cc2)CCS3)CC1	i	0	2	-2	0
SMILES	Rce1 inh	Platelet DG rel	Runt-SMMHC FRET	Runt-CBFb FRET	RanGTP-Impb inh
Nc1c(S(=O)(=O)c2ccccc2)c2nc3ccccc3nc2n1CCN1CCOCC1	i	-1	7	1	3
Cc1ccc2cc(C#N)c(N3CCN(C(=O)c4cccs4)CC3)nc2c1	i	2	·	·	8
CN(C(=O)c1ccc2c(c1)OCO2)C1CCS(=O)(=O)C1 (stereo not given)	i	3	·	·	-4
COc1cccc(NC(=O)CN(C)C(=O)c2ccc(N3CCOCC3)c([N+](=O)[O-])c2)c1	i	0	·	·	7
COc1cc(-c2c(C#N)c(N)nc3c2c(C)nn3-c2ccc(C)c(C)c2)cc(OC)c1OC	+	-1	-11	-5	4
CCc1cc2c3c(c(=O)oc2cc1O)CCCC3	i	2	144*	96*	?
COc1ccc(C(=O)NC2CC2)cc1OC1CCN(Cc2ccc(F)cc2F)CC1	i	9	·	·	2
O=C(Nc1ccccc1N1CCCCC1)c1ccc(-c2cc(Cl)ccc2Cl)o1	·	1	·	·	1
Cc1ccsc1/C=N/Nc1nc(=O)[nH]nc1C	i	51*	4	1	-1
Cc1ccc(OCc2cc(C(=O)N(C)CCc3ccccn3)no2)cn1	i	2	·	·	1
CCCc1nnc(SCC(=O)N2CCCC(C)C2)n1CC1CCCO1 (stereo not given)	i	·	3	-4	-5
Oc1ccc(-c2nc3ccccc3s2)cc1	i	?	3	-1	6
CCOC1OC2C(CO)OC(n3cnc4c(N)ncnc43)C2O1 (stereo not given)	i	74*	0	0	-3
O=C(Cc1ccsc1)N1CCc2c([nH]c3ccccc23)C1c1ccccn1 (stereo not given)	i	3	2	2	29*
Cc1nn(C)c(N)c1[N+](=O)[O-]	i	-1	-8	0	-3
CCCCCCc1cc2cc(S(=O)(=O)c3ccc(F)c(Cl)c3)c(=O)oc2cc1O	i	-3	63*	19	130*
Cc1ccc(C(=O)C2=C(O)C(=O)N(CCN3CCOCC3)C2c2ccccn2)o1 (stereo not given)	i	7	6	1	23*
O=C(C1=C[C@@H](C2CC2)C[C@@H](OCc2ccc(CO)cc2)O1)N1CCN(Cc2ccccc2)CC1	+	0	-2	-4	-2
COc1ccc(N(CC(=O)NC(C)(C)C)C(=O)CCC(=O)Nc2nccs2)c(OC)c1	i	-22	·	·	2
O=C(NCC1CCCO1)c1cccc(NS(=O)(=O)c2ccccc2)c1 (stereo not given)	i	32	·	·	0
CC1=C(C#N)C(C)C2=C(CC(C)(C)CC2=O)N1 (stereo not given)	i	-3	50*	22	5
Cc1ccccc1-n1c(=O)cc(N2CCN(C(=O)c3ccco3)CC2)[nH]c1=O	i	52*	-2	·	1
Cc1ccc(NC(=O)CSc2nccn2C)cc1F	i	-12	·	·	-2
COc1ccc(NC(=O)/C(Cl)=C(/Cl)S(=O)Cc2ccccc2)cn1 (stereo not given)	i	57*	18	34	-1
Nc1ccc(-c2nc3ccc(C(=O)O)cc3s2)cc1	i	14	86*	36	-6
SMILES	Rce1 inh	Platelet DG rel	Runt-SMMHC FRET	Runt-CBFb FRET	RanGTP-Impb inh
CC(C)(CO)NCc1c(OCc2ccc(Cl)cc2)ccc2ccccc12	i	-7	·	·	1
COc1ccc(C(=O)NNC(=O)c2ccccn2)cc1	i	77*	-2	1	-1
CN1CCN(C(=O)C23CCC(C)(c4nc5ccccc5nc42)C3(C)C)CC1 (stereo not given)	i	25	-2	1	5
Cc1cc(C)n2nc(CC(=O)NNC(=O)c3ccc(N(C)C)cc3)nc2n1	+	-1	·	·	5
C=CCOc1ccc(C2C(C#N)=C(N)N(Nc3ccccc3)C3=C2C(=O)CCC3)cc1OC (stereo not given)	i	-3	104*	89*	7
CC(C)(C)OC(=O)NCCC(=O)Oc1ccc2ccc(=O)oc2c1	i	7	68*	43	5
c1ccc2nc(-c3nc4ccccc4[nH]3)ccc2c1	i	83*	1	2	2

Compound activity: PubChem BioAssay, several laboratories
